Key:
Homo sapiens = organism: Homo sapiens; assay: Inhibition of U-46,619 (1 uM)-induced platelet aggregation in human platelet-rich plasma(PRP); assay type: functional
Summary of the method: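 Citrated blood (1/10 volume 3.8% trisodium citrate) from volunteers free of platelet-affecting medication for 10 days; PRP spun at 100g for 12 min. Compound or vehicle preincubated with PRP for 1 min at 37 °C. Aggregation induced with U46619 and followed for 3 min.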

Thromboxane-A synthase = target: T1, Thromboxane-A synthase (Homo sapiens, UniProt P24557); assay: In vitro for inhibitory activity against thromboxane synthase
T1 sequence (P24557 whole entry): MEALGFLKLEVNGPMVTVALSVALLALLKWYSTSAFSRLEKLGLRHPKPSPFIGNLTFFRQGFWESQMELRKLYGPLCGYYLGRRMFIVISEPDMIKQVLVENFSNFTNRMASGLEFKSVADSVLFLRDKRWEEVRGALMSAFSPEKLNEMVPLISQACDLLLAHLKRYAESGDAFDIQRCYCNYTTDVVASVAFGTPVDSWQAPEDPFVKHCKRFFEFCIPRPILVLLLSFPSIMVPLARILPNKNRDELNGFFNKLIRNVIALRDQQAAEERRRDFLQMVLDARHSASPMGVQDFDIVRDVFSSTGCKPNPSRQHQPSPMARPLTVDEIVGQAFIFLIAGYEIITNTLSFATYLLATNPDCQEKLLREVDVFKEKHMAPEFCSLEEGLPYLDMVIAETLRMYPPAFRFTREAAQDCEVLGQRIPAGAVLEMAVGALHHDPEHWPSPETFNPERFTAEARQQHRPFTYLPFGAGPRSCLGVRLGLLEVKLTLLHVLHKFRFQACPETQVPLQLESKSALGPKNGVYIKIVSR
Summary of the method: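 Compound or vehicle incubated with whole human blood for 30 min at 37 °C, then serum was prepared. Serum TXB2, the stable TXA2 metabolite, was measured by radioimmunoassay. Run in triplicate.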

Thromboxane A2 receptor = target: T2, Thromboxane A2 receptor (Homo sapiens, UniProt P21731); assay: In vitro for antagonistic activity against […]; assay type: functional
T2 sequence (P21731 whole entry): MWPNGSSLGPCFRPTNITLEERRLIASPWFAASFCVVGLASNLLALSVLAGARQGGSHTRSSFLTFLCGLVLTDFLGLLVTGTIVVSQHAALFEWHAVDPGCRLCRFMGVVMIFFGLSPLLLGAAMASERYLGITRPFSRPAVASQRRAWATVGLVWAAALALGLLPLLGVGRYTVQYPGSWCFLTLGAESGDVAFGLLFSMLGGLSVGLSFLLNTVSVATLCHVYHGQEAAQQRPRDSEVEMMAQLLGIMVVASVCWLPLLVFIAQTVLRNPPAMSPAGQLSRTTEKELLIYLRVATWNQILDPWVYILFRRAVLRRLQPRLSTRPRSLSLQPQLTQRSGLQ
Summary of the method: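 Buffer was 10 mM Hepes, 2 mM CHAPS and 10 μM indomethacin, pH 7.4. Competitor range 10^-10 to 10^-5 M; incubation 30 °C for 30 min; stopped with ice-cold 25 mM Tris pH 7.4 and filtered. Nonspecific binding taken with 10 μM SQ29548. Run in triplicate.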

| Structure (SMILES) | IC50 (Homo sapiens) | IC50 (Thromboxane-A synthase) | Kd (Thromboxane A2 receptor) |
| --- | --- | --- | --- |
| CC(OCCCNC(=O)c1coc(-c2ccc(/C(=C\CCCCC(=O)O)c3cccnc3)cc2)n1)C1CCCCC1 (configuration not stated) | 5000 nM | – | – |
| O=C(O)CCCC/C=C(\c1ccc(-c2nc(C(=O)NCCCCOc3ccccc3)co2)cc1)c1cccnc1 | 500 nM | – | – |
| O=C(O)CCCC/C=C(\c1ccc(-c2nc(C(=O)NCCc3ccccc3)co2)cc1)c1cccnc1 | – | 9.4 nM | 82.4 nM |
| COc1ccc(CCCNC(=O)c2coc(-c3ccc(/C(=C\CCCCC(=O)O)c4cccnc4)cc3)n2)cc1 | – | 2.7 nM | 119 nM |
| O=C(O)CCCC/C=C(\c1ccc(-c2nc(C(=O)N[C@@H]3C[C@H]3c3ccccc3)co2)cc1)c1cccnc1 | 5000 nM | – | – |
| O=C(O)CCCC/C=C(\c1ccc(-c2nc(C(=O)NCCOCc3ccccc3)co2)cc1)c1cccnc1 | – | 47.5 nM | 156 nM |
| O=C(O)CCCC/C=C(\c1ccc(-c2nc(C(=O)NCCCCC3CCCCC3)co2)cc1)c1cccnc1 | 400 nM | – | – |
| O=C(O)CCCC/C=C(\c1ccc(-c2nc(C(=O)NCCOCC3CCCCC3)co2)cc1)c1cccnc1 | – | 36.7 nM | 43.3 nM |
| CCOCCCNC(=O)c1coc(-c2ccc(/C(=C\CCCCC(=O)O)c3cccnc3)cc2)n1 | – | – | 1400 nM |
| O=C(O)CCCC/C=C(\c1ccc(-c2nc(C(=O)NCCCN3CCOCC3)co2)cc1)c1cccnc1 | – | 50.8 nM | – |
| O=C(O)CCCC/C=C(\c1ccc(-c2nc(C(=O)NS(=O)(=O)c3ccc(Cl)cc3)co2)cc1)c1cccnc1 | 4000 nM | – | – |
| O=C(O)CCCCO/N=C(/c1cccnc1)c1cccc(C(F)(F)F)c1 [RIDOGREL] | – | 14.7 nM | 8000 nM |

Source: ChEMBL document CHEMBL1131443, “Development of dual-acting agents for thromboxane receptor antagonism and thromboxane synthase inhibition. 3. Synthesis and biological activities of oxazolecarboxamide-substituted omega-phenyl-omega-(3-pyridyl)alkenoic acid derivatives and related compounds” (J Med Chem, 1998)
